RGS4 pot: RGS4 potentiators or activators, primary screen, cell-based, HEK293 M3R inducible RGS4, calcium flux; carbachol calcium flux Fluo4; stronger effect = lower value; hit rate 0.92% among 310,000; B-score at 10 µM;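 active means B-score of the integrated calcium signal more than 4 SD below the library mean, with starting fluorescence not abnormally high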;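 further: negative B-score means reduced calcium response which marks RGS4 activation or potentiation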
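Test system: HEK293 cells with stable M3R and inducible RGS4; also added: carbachol at ECmax as muscarinic agonist stimulus; schedule: dye loading 30 min 37 °C, buffer rest 30 min RT; technique: kinetic calcium fluorescence imaging with Fluo4-AM dye, 2 µM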
MrgX1 antagonist: antagonists of human MrgX1 receptor, primary screen, HEK293 cells, Fluo-4 calcium flux; Mas-related G-protein coupled receptor member X1 (Homo sapiens), Q96LB2; B-score at 10 µM; BAM8-22 antagonism; stronger effect = lower value; hit rate 1.3% among 310,000; AID 588676, 2011;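 active means calcium-response B-score plate-corrected more than 3 library SD below zero, starting fluorescence within 5 deviations, no agonist response on first addition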;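 further: peak minus trough fluorescence over baseline after final BAM8-22 challenge near maximal dose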
MrgX1 ag: agonists of human MrgX1 receptor, primary screen, HEK293 cells, Fluo-4 calcium flux | Fluo-4 calcium fluorescence, agonist mode; stronger effect = higher value | hit rate 0.44% among 310,000 | B-score at 10 µM;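 active means calcium response B-score plate-corrected fluorescence ratio at least 3 library SD, with starting fluorescence B-score inside 5 SD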
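Material – MrgX1-expressing HEK293 cells · Input – 15,000 cells seeded per well · Dosing – compound as first of three additions · Times – overnight seeding, then 1 h dark dye loading · Measured by – kinetic Fluo-4 NW fluorescence of intracellular calcium · Read-out – B-scored fluorescence response ratio · Benchmarks – positive and negative control wells on each plate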
MrgX1 allo act: positive allosteric modulators of MrgX1, primary screen, HEK293 cells, Fluo-4 calcium flux. Mas-related G-protein coupled receptor member X1 (Homo sapiens), Q96LB2. FDSS; stronger effect = higher value. B-score at 10 µM. hit rate 0.63% among 310,000. AID 588675, 2011;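 active means plate-corrected calcium response at least 3 library SD above typical, normal starting fluorescence, not activating the receptor alone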;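 further: compound read alongside a low EC10 to EC30 dose of BAM8-22 agonist; peak minus trough fluorescence over baseline measured at the second addition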
RGS4 block: RGS4 inhibitors, primary screen, cell-based, HEK293 M3R inducible RGS4, calcium flux. Regulator of G-protein signaling 4 (Homo sapiens), P49798. hit rate 0.45% among 310,000. Fluo-4 calcium flux; stronger effect = higher value; triggered by carbachol at its EC20. B-score at 10 µM;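 active means B-score, a plate-corrected calcium signal, over three deviations above library mean, with baseline fluorescence within five deviations of library mean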;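 further: RGS4 expression induced by doxycycline in cells with stable M3 receptor; B-score is computed from the integrated fluorescence ratio over baseline after carbachol; higher B-score means a larger calcium signal and so more RGS4 inhibition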
Target sequence (P49798 whole entry, looked up): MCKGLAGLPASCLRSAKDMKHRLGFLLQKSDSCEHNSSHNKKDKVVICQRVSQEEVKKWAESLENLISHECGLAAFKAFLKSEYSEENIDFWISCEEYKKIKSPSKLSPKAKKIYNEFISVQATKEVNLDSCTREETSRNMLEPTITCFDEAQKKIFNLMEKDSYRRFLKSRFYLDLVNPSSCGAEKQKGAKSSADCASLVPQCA
MrgX1 antag conf: MrgX1 receptor antagonists, duplicate retest, confirmation, HEK293 cells, Fluo-4 calcium flux | shares compounds with MrgX1 antagonist | hit rate 19% among 2,300 | remaining BAM8-22 calcium response % of control (stronger effect = lower value), % at 10 µM | BAM8-22 calcium flux; stronger effect = lower value;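 active means remaining agonist calcium response no higher than 100% minus 3 SD of agonist-only control wells, with starting fluorescence near control levels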;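 further: agonist BAM8-22 given at a near maximal EC90 to ECmax level; peak minus minimum fluorescence divided by baseline after agonist addition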
HEK293 Ca flux: nonspecific calcium signal in parental HEK293, confirmation, counter-screen for MrgX1 antagonist project, parental HEK293 cells, Fluo-4 calcium flux | hit rate 2% among 4,000 | fluorescence ratio F(max-min)/F0 at 10 µM | Fluo-4 calcium fluorescence, FDSS | shares compounds with MrgX1 antagonist;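 active means duplicate-averaged calcium fluorescence ratio at least three times the standard deviation of buffer wells, a nonspecific response in parental cells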
HEK293 Ca counter: calcium response in parental HEK293 cells, primary screen, counter-screen for MrgX1 allosteric activator project, cell-based, Fluo-4 calcium flux, duplicate. AID 624114, 2012. Fluo-4 fluorescence ratio; stronger effect = higher value. fluorescence ratio F(max-min)/F0 at 10 µM. shares compounds with MrgX1 antagonist. hit rate 0.4% among 4,000;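 active means calcium fluorescence ratio, averaged over duplicates, at least 3 SD of the buffer-well ratio, meaning a nonspecific response in receptor-free cells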;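 further: untransfected parental HEK293 lacking MrgX1 used as counterscreen for MrgX1 allosteric activators; fluorescence change taken during the second addition on a kinetic imager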
HEK293 Ca cntr2: calcium response in parental HEK293 cells, primary screen, counter-screen for MrgX1 agonist project, cell-based, Fluo-4 calcium flux, duplicate, agonist mode; Fluo-4 calcium fluorescence (FDSS); stronger effect = higher value; fluorescence ratio F(max-min)/F0 at 10 µM; hit rate 8.7% among 4,000; shares compounds with MrgX1 antagonist; AID 624115, 2012;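 active means calcium fluorescence ratio at least three times the spread of buffer wells, meaning a non-specific response in parental cells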
* = called active by the depositor; i = inactive; · = no result shown. The list is not random: actives were taken first. Their share in the collection is about 3.5%.

SMILES	RGS4 pot	MrgX1 antagonist	MrgX1 ag	MrgX1 allo act	RGS4 block	MrgX1 antag conf	HEK293 Ca flux	HEK293 Ca counter	HEK293 Ca cntr2
CC(C)c1ccc(NC(=O)COc2ccc(F)cc2C(=O)c2cnn(-c3ccccc3)c2)cc1	i	-5.3*	i	i	i	i	i	i	i
CCCc1cc(=O)oc2c(C)c(OCC(=O)Nc3cccnc3)ccc12	i	i	i	i	i	·	·	·	·
CC(C)(C)c1ccc(NC(=O)N2CCN(c3ccc([N+](=O)[O-])cn3)CC2)cc1	i	i	i	i	i	·	·	·	·
CS(=O)(=O)N1CCCC(C(=O)NCc2ccco2)C1 (configuration not stated)	i	-5.1*	i	i	i	i	i	i	i
O=C(COC(=O)CC1Sc2ccccc2NC1=O)NCc1ccccc1 (configuration not stated)	i	-11*	i	i	i	i	i	i	i
CCc1nnc(SCC(=O)Nc2ccc(N3CCOCC3)cc2)n1C	i	-5.6*	i	i	i	i	i	i	i
COc1ccc(OC(=O)CN2C(=O)C3C4CCC(C4)C3C2=O)cc1 (configuration not stated)	i	i	i	i	i	·	·	·	·
O=C(O)CCCCCCCCc1cn(CCc2c[nH]c3ccccc23)nn1	i	i	i	i	i	·	·	·	·
Cc1c(C(=O)Nc2ccc3c(c2)OCO3)sc2ncn(CC(=O)N3CC(C)CC(C)C3)c(=O)c12 (configuration not stated)	i	-6.5*	i	i	i	83%*	i	i	i
Cc1nc(NC(=O)CSc2nccn2C)sc1C(=O)N(C)C	i	i	i	i	i	·	·	·	·
Cc1ccc(CNC(=O)c2cc3c(C)nc4ccccc4c3o2)cc1	i	i	i	i	i	·	·	·	·
Nc1ccc2c(c1)C(=O)c1ccccc1-2	i	i	i	i	i	·	·	·	·
O=C(O)Cn1nc(-c2ccccc2)cc1-c1ccccc1	i	-5.6*	i	i	i	i	i	i	i
c1ccc(CSc2nnc(-c3cccs3)n2Cc2ccco2)cc1	i	-5.8*	i	i	i	83%*	i	i	i
S=C(NCc1ccncc1)Nc1ccc(Br)cc1Cl	i	-6.3*	i	i	i	68%*	i	i	i
CCCC[C@@H]1CNC(=O)C(=O)N1CC(C)(C)C	i	-7.2*	i	i	i	i	i	i	i
Cc1cc(-c2csc(NC(=O)c3ccc(=O)[nH]c3)n2)c(C)n1Cc1ccccc1	i	i	i	i	i	·	·	·	·
Cc1ccc(C)c(OCCC(=O)OCC(=O)NC2CCS(=O)(=O)C2)c1 (configuration not stated)	i	-5.5*	i	i	i	i	i	i	i
CCOc1cc(C(=O)NC(=S)Nn2cnnc2)cc(OCC)c1OCC	i	-4.5*	i	i	i	i	i	i	i

Screening results (PubChem)
